Measured values from different studies.
Protocols differ between the studies behind these lines.
MALT1: Mucosa-associated lymphoid tissue lymphoma translocation protein 1 (MALT1, Homo sapiens, UniProt Q9UDY8)
EDNRA: Endothelin-1 receptor (EDNRA, Homo sapiens, UniProt P25101)
CASP6: Caspase-6 (CASP6, Homo sapiens, UniProt P55212)
PDE5A: cGMP-specific 3',5'-cyclic phosphodiesterase (PDE5A, Homo sapiens, UniProt O76074)

CCOC(=O)c1ccc(OC(=O)CCCCCNC(=N)N)cc1 — inhibition (MALT1; enzyme activity, inhibitor; 10 µM): 46%
OC[C@@]12C[C@@H]1[C@@H](n1cnc3c(NC(C4CCCC4)C4CCCC4)nc(Cl)nc31)[C@H](O)[C@@H]2O — inhibition (5-hydroxytryptamine receptor 2A (HTR2A, Homo sapiens, UniProt P28223); ligand displacement, radioligand; 10 µM): 22%
CC(C)[C@H](NC(=O)OCc1ccccc1)C(=O)N[C@@H](CCCN=C(N)N)C(=O)N1CCC[C@H]1C(=O)N[C@@H](CCCN=C(N)N)C(=O)CF — inhibition (MALT1; enzyme activity, inhibitor; 1 nM): 9%
CC(C)Cn1cnc2c(N)nc3ccccc3c21 — inhibition (EDNRA; ligand displacement, radioligand; 10 µM): 8%
[H]/N=C(/N)c1ccc(NCc2nc3cc(C(=O)N(CCC(=O)O)c4ccccn4)ccc3n2C)cc1 — inhibition (Vitamin K-dependent protein C (PROC, Homo sapiens, UniProt P04070); enzyme activity, inhibitor; 2 µM): 43%
CC(C)N1CCC[C@H]1CNC(=O)c1cn(C2CCCC2)c(=O)c2c1c1ccccc1n2C — inhibition (EDNRA; ligand displacement, radioligand; 10 µM): 11%
CN(C)C(=O)COC(=O)Cc1ccc(OC(=O)c2ccc(NC(=N)N)cc2)cc1 — inhibition (CASP6; enzyme activity, inhibitor; 10 µM): 3%
CN(CCN1CCC(OC(=O)Nc2ccccc2-c2ccccc2)CC1)C(=O)c1ccc(CN2CCC(C(N)=O)CC2)cc1 — inhibition (Corticotropin-releasing factor receptor 1 (Rattus norvegicus, UniProt P35353); ligand displacement, radioligand; 1 µM): -2%
O=C(Nc1cccnn1)N1CCN([C@@H]2CCOc3cc(C(F)(F)F)ccc32)CC1 — inhibition (PDE5A; enzyme activity, inhibitor; 20 µM): 5%
CCN(CC)CCCC[C@H](NC(=O)[C@H](CC(C)C)NC(=O)[C@H](C)NC(=O)[C@H](Cc1ccccc1)NC(=O)c1ccc(C(C)(C)C)cc1)C(=O)N[C@@H](CO)C(=O)OC — inhibition (Cannabinoid receptor 1 (CNR1, Homo sapiens, UniProt P21554); ligand displacement, radioligand; 10 µM): -13%
COCc1c(-c2cc3cc(C)cc(OC)c3s2)c2c(N)ncnn2c1CN1CCNC(=O)C1 — inhibition (EDNRA; ligand displacement, radioligand; 10 µM): 12%
C#Cc1n[nH]c2c(-c3cn(C(C)c4ccccn4)c(=O)[nH]c3=O)cc(F)cc12 (stereo not shown) — inhibition (Aurora kinase B (AURKB, Homo sapiens, UniProt Q96GD4); enzyme activity, inhibitor; 1 µM): 6.7%
COc1cc(Nc2ncc(F)c(Nc3ccc4c(n3)NC(=O)C(C)(C)O4)n2)cc(OC)c1OC — inhibition (Serine/threonine-protein kinase VRK2 (VRK2, Homo sapiens, UniProt Q86Y07); binding; 10 µM): 0%
C[C@H](C(=O)N[C@H]1COc2ccccc2[C@@H]1S(C)(=O)=O)c1ccc(F)cc1 — inhibition (PDE5A; enzyme activity, inhibitor; 10 µM): -5%
N=C(N)c1ccc2cc(OC(=O)c3ccc(N=C(N)N)cc3)ccc2c1 — inhibition (CASP6; enzyme activity, inhibitor; 10 µM): 4%
Cn1cc(-c2cc(F)cc(N3CCn4c(cc5c4CCCC5)C3=O)c2CO)cc(Nc2ccc(N3CCN(C4COC4)CC3)cn2)c1=O — inhibition (Sphingosine kinase 1 (SPHK1, Homo sapiens, UniProt Q9NYA1); enzyme activity, inhibitor; 0.1 µM): 4%
Cc1ncc(C)n2nc(/C=C/c3nc(N4CCCC4)cc(N4CCOCC4)n3)nc12 — inhibition (PDE5A; enzyme activity, inhibitor; 10 µM): 38%
CC(C)=CCCC1(C)C=Cc2c(O)c3c(c(CC=C(C)C)c2O1)OC12C(=CC4CC1C(C)(C)OC2(C/C=C(/C)C(=O)O)C4O)C3=O (stereo not shown) — inhibition (Histone-lysine N-methyltransferase EHMT1 (EHMT1, Homo sapiens, UniProt Q9H9B1); cell-free assay; 10 µM): -4%
Cn1cc(-c2cccc(N3CCc4c(sc5c4CC(C)(C)C5)C3=O)c2CO)cc(Nc2ccncn2)c1=O — inhibition (Phosphatidylinositol 4-phosphate 3-kinase C2 domain-containing subunit beta (PIK3C2B, Homo sapiens, UniProt O00750); enzyme activity, inhibitor; 1 µM): -3%
